The subject of this assay is Soluble Proteome. The assay is described as follows: proteome-wide probe labelling blockade by competitive ABPP – cell lysate, gel-based fluorescence, soluble and membrane fractions, selectivity assay for PAD4 inhibitor project, late-stage follow-up (AID 651628). Particulars: MCF7 proteome, CA-Rh gel-based ABPP, anti-target count, at 10 µM, hits give high values. The gist of the method:
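Buffer or medium: DPBS; System: MCF7 soluble or membrane proteome; Quantity: proteome protein concentration of 1 mg/ml; Also added: CA-Rh probe, 10 µM; Times: compound pre-incubation 1 h, then probe labelling 1 h, both 25 °C; Control set: DMSO-only reference; Signal: SDS-PAGE separation with in-gel fluorescence scanning of labelled bands.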

This note sets out measurements from PubChem BioAssay AID651628 (The Scripps Research Institute Molecular Screening Center, 2012).

A number with no mark means an inactive call. Active and inactive are the calls of the source.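 Rule for the calls: active = at least one off-target enzyme showing weaker fluorescent probe labeling in any proteome panel; inactive = no off-target enzyme affected in any panel.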 Bounds are passed on as bounds.

With `COC1=C(I)C(=O)c2nc(C#N)ccc2C1=O`, the number of anti-targets was > 5 (active).

Regarding `COC1=C(N)C(=O)c2ncccc2C1=O`, the number of anti-targets was 0.

For `COC1=C(N)C(=O)c2nc(-c3nc(C(=O)O)c(C)c(-c4ccc(OC)c(OC)c4O)c3N)ccc2C1=O`, the number of anti-targets was 0.

Regarding `COC(=O)c1cccc(-c2ccc3c(n2)C(=O)C(N)=CC3=O)n1`, the number of anti-targets is 0.

In the case of `NC1=CC(=O)c2cccnc2C1=O`, the number of anti-targets is 0.

Take `COC1=C(Br)C(=O)c2ncccc2C1=O`: the number of anti-targets is > 5 (active).

On to `O=C1C(O)=C(O)C(=O)c2ncccc21`, for which the number of anti-targets was 0.

`COC1=CC(=O)c2nc(C#N)ccc2C1=O`: the number of anti-targets is > 5 (active).

Take `NC1=CC(=O)c2ccc(-c3cccc(C(=O)O)n3)nc2C1=O`: the number of anti-targets was 0.

With `COC(=O)c1nc(C(=O)OC)c(NC(C)=O)c(-c2ccccc2Br)c1C`, the number of anti-targets is 0.

As for `O=C1C=C(Br)C(=O)c2ncccc21`, the number of anti-targets was > 5 (active).

Consider `NC1=CC(=O)c2ccc(-c3ccccn3)nc2C1=O`, for which the number of anti-targets was 0.

On to `COC1=C(Br)C(=O)c2nc(-c3ccccn3)ccc2C1=O`, for which the number of anti-targets was 0.

As for `COC(=O)c1cccc(-c2ccc3c(n2)C(=O)C(Br)=CC3=O)n1`, the number of anti-targets was 0.
